Results from PubChem BioAssay AID720543 (The Scripps Research Institute Molecular Screening Center, 2013).
Out of some 370,000 compounds screened, about 2,000 (0.54%) were called active. This is one part of a sample in which actives are shown more often than they occur.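 The calls were made as follows: active = inhibition exceeding the mean over every tested compound plus 3 SD (cut at about 30% in these data); inactive = the rest.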

molecular target: (Lyso)-N-acylphosphatidylethanolamine lipase (Mus musculus) (UniProt Q8VD66); assay: ABHD4 inhibitors, primary screen, biochemical, fluorescence polarization, mouse (AID 720543); details: purified mABHD4, FP-Rh probe fluorescence polarization; at 8.92 µM; hits give high values;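 also: 0% = plate median of compound wells and 100% = S159A mutant with DMSO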
Sequence (Q8VD66 whole entry, looked up): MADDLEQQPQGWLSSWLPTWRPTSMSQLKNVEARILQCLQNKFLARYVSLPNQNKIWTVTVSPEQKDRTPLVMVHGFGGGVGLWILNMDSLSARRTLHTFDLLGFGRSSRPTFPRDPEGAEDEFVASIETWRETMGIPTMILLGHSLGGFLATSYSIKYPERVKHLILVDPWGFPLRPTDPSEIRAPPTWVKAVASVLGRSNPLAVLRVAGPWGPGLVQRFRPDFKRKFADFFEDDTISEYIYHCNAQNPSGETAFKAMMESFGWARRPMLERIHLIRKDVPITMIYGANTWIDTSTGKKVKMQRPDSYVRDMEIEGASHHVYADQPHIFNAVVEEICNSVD
Method in brief: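 assay system = mABHD4 protein | compound dosing = single nominal dose of 8.92 µM, 0.89% DMSO final | read-out basis = percent inhibition of probe binding, normalized to plate controls | schedule = Enzyme–compound pre-incubation 45 min, then probe 60 min, both 25 °C | detection = fluorescence polarization, excitation 525 nm, emission 598 nm, BODIPY TMR filters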

inhibition, inactive:
O=C1[C@@H](c2ccccc2)[C@@H](c2ccccc2)N1c1ccccc1 -3.86%
COC(=O)c1cccc(Cn2ccc3ccc(-c4ccc5ccn(C(=O)C6CCCCC6)c5c4)cc32)c1 3.18%
CCCCCCN1CCS(=O)(=O)N(Cc2ccc(C(F)(F)F)cc2)C(C(=O)OC)C1 (stereo not drawn) -4.07%
CCOCCCNC(=O)C(NC(=O)c1ccccc1O)c1ccccc1 (stereo not drawn) -0.7%
COCCNC(=S)Nc1cc(S(=O)(=O)N2CCOCC2)ccc1N1CCCCC1 1.6%
Cc1cc2nc3c(=O)[nH]c(=O)nc-3n(C[C@H](O)[C@H](O)[C@H](O)CO)c2cc1C 15.4%
CC(C)(C)OC(=O)NCCc1ccccc1/C=C/S(=O)(=O)NCc1ccc(F)cc1 14.8%
C=CCNC(=S)N1CCN(CCN=Cc2c(C)[nH]n(-c3ccc([N+](=O)[O-])cc3)c2=O)CC1 -6.41%
COc1ccc(C)cc1NC(=O)c1[nH]c(C)c(C(C)=O)c1C -2.22%
c1csc(-c2nnc(COc3ccc4c(c3)OCO4)o2)c1 2.17%
O=C(CCS(=O)(=O)c1ccccc1)Nc1ccc(Cl)c(Cl)c1 -9.05%
CCN1CCN(C(=O)CN(C)S(=O)(=O)c2ccc3ccccc3c2)CC1 4.18%
COCCCN(C(=O)CSCc1ccc(C)cc1)c1c(N)n(Cc2ccccc2)c(=O)[nH]c1=O 2.08%
CCOc1ccccc1C(=O)N1CCC[C@@H]1C(=O)N1CCC[C@H]1C(=O)NCc1ccccc1 1.14%
CC(NC(=O)CCCC1CCCCC1)c1ccc(S(N)(=O)=O)cc1 (stereo not drawn) -16%
Cc1cc2nc(-c3ccco3)c(Cc3cccc(F)c3)n2c(C)c1Br 10.5%
CCOC(=O)c1csc(NC(=O)C2CCCN(S(=O)(=O)c3ccc(Cl)s3)C2)n1 (stereo not drawn) -51.6%
COC(=O)C[C@@H]1CC[C@@H]2[C@@H](COc3ccc(NC(=O)Nc4ccc(F)c(F)c4)cc3C(=O)N2C)O1 4.06%
CCCCOCC1CN(CCCC)S(=O)(=O)c2c(Oc3ccc(F)cc3)cccc2O1 (stereo not drawn) 4.37%
CC(NC(=O)C1CCCN(S(=O)(=O)c2ccc(-n3cnnn3)cc2)C1)c1ccc(F)cc1 (stereo not drawn) -0.78%
CCCCc1c(-c2ccc(Br)cc2)ncn1CCc1ccccc1OC -0.8%
CN1C(=O)c2cc(NS(C)(=O)=O)ccc2OC[C@@H]2O[C@@H](CC(=O)NCc3ccc(-c4ccccc4)cc3)CC[C@H]21 3.8%
CCOC(=O)C1CCN(C(=O)C(C)(C)NC(=O)Nc2ccccc2Cl)CC1 -3.65%
O=C(Nc1ccc(Br)cc1)OCCN1C(=O)CCC12CCC(c1ccccc1)CC2 (stereo not drawn) 0.58%
Nc1[nH]c(C(=O)c2ccccc2)c(-c2ccncc2)c1C(=O)NCc1cccc2ccccc12 -0.51%
c1ccc(CNCc2ccc(CNCc3ccccc3)cc2)cc1 5.37%
Cc1ccccc1N1CCN(Cc2nc(Cc3ccccc3F)no2)CC1 -7.9%
O=C(COc1ccc(-c2ccccc2)cc1)NN=C1CCCC1 0.58%
CC(=O)c1ccc(S(=O)(=O)NCC2CCN(C(=O)C(=O)c3cccs3)CC2)cc1 -4.2%
Cc1nc(CNc2ncnc3ccc(-c4ccc5c(c4)OCO5)cc23)cs1 -1.75%
CN1CCN(C(=O)c2cnn(-c3ccccc3)c2NC(=O)c2ccc([N+](=O)[O-])cc2)CC1 -2.86%
CC(C)C[C@H](NC(=O)CC1CCCC1)C(=O)N1CCC[C@H]1C(=O)NCc1ccccc1 0.46%
CCn1c(=O)n2n(c1=O)[C@@]1(C=C3CCCC[C@H]32)N=C(NC(=O)c2ccccc2)N(Cc2ccccc2)[C@H]1Cc1ccccc1 5.91%
O=C(Nc1cc(Cl)cc(Cl)c1)OCCN1CCCC12CCC(c1ccccc1)CC2 (stereo not drawn) 2.15%
CCOc1ccc2nc(NCCNC(=O)C(C)(C)C)c(C)cc2c1 -2.62%
O=C(NNC(=S)Nc1ccccc1)c1cccc(S(=O)(=O)N2CCOCC2)c1 1.73%
CCOC(=O)/C=C/c1ccc(C(F)(F)F)cc1S(=O)(=O)NC(C)(C)C -26.5%
COc1ccc(C#CCNCc2ccc(OC)cc2OC)cc1 -4.3%
COc1ccc(C2Nc3ccccc3C(=O)N2Cc2cccs2)cc1COc1c(C)cccc1C (stereo not drawn) -15.8%
COC(=O)[C@]12C[C@H](CC(=O)NCC34CC5CC(CC(C5)C3)C4)C(=O)N(Cc3ccc(Cl)cc3Cl)C1=C[C@H](COCc1ccccc1)O[C@@H]2C 2.69%
O=C(OCc1ccccc1)N1CCC2CC1c1cc(N3CCN(S(=O)(=O)c4cc(Cl)cc(Cl)c4)CC3)ccc12 (stereo not drawn) 2.29%
CCN(C(=O)Nc1cccc2ccccc12)c1ccccc1 18.5%

inhibition, active:
CC(C)c1ccc(NC(=S)NNc2ccc(Cl)c(C(=O)O)c2)cc1 37.3%
OCCNc1nc(Nc2ccc(Cl)c(Cl)c2)nc2ccccc12 39.5%
Oc1ccc(N=Cc2c(O)ccc3ccccc23)cc1 51.1%
Cc1ccc(NC(=O)Cc2nc(COC(=O)C(C)NS(=O)(=O)c3ccc(C)cc3)cs2)cc1 (stereo not drawn) 30%
COc1cc(/C=C2/C(=O)NN(c3cccc(Cl)c3)C2=O)cc(Br)c1O 38.5%
CC[C@@H]1Cc2cc(O)ccc2C2=C1c1ccc(O)cc1C[C@H]2CC 35.5%
Oc1ccc2ccccc2c1N=Nc1nccs1 61.8%
CCCCCCSc1ccc(-c2nc3ccc(Cl)cn3c2NCc2ccccc2)cc1 30.7%
CCOc1cc(/C=C2/N=C(c3ccc(C(C)(C)C)cc3)OC2=O)cc(Cl)c1OS(C)(=O)=O 37.3%
CC(C)c1ccc(CC(=O)N2CCC2(C)C(=O)NS(=O)(=O)c2ccc(C(C)(C)C)cc2)cc1 (stereo not drawn) 59%
Cc1ccc(S(=O)(=O)/N=C2\C=C(NS(=O)(=O)c3ccc(C)cc3)C(=O)c3ccccc32)cc1 40.1%
